Data from ChEMBL document CHEMBL2062504, “Diterpenoid alkaloids from the lateral root of Aconitum carmichaelii” (J Nat Prod, 2012).
Active and inactive are the calls of the source. No cut-off for these calls is given here.

Assays:
[1] = system: PC-12; test: Neuroprotective activity against serum starvation-induced cell death in rat PC12 cells assessed as cell viability at 10 uM incubated for 24 hrs prior to serum starvation measured after 24 hrs by MTT assay (reference value: 55.1+/-4.2%); format: functional; conditions: read-out: Activity
[2] = system: KETR3; test: Cytotoxicity against human Ketr3 cells at 10 uM after 96 hrs by MTT assay; format: functional, cell-based
[3] = system: Liver microsomes; test: Antioxidant activity in rat liver microsome assessed as inhibition of FeSO4-induced lipid peroxidation at 10 uM incubated for 15 mins prior to FeSO4-challenge measured after 15 mins by modified thiobarbituric acid method; format: functional
[4] = system: HCT-8; test: Cytotoxicity against human HCT8 cells at 10 uM after 96 hrs by MTT assay; format: functional, cell-based
[5] = system: Peritoneal macrophage cell; test: Antiinflammatory activity in mouse peritoneal macrophages assessed as inhibition of nitric oxide production at 10 uM; format: functional, cell-based
[6] = system: BGC-823; test: Cytotoxicity against human BGC823 cells at 10 uM after 96 hrs by MTT assay; format: functional, cell-based
[7] = system: Bel-7402; test: Cytotoxicity against human Bel7402 cells at 10 uM after 96 hrs by MTT assay; format: functional, cell-based
[8] = system: WB-F344; test: Hepatoprotective activity against DL-galactosamine-induced cell death in rat WB-F344 cells at 10 uM incubated for 1 hr prior to DL-galactosamine-challenge measured after 24 hrs by MTT assay; format: functional, cell-based
[9] = system: A549; test: Cytotoxicity against human A549 cells at 10 uM after 96 hrs by MTT assay; format: functional, cell-based
[10] = system: MCF7; test: Cytotoxicity against human MCF7 cells at 10 uM after 96 hrs by MTT assay; format: functional, cell-based
[11] = system: Mus musculus; test: Analgesic activity in mouse assessed as reduction in acetic acid-induced writhing at 5 mg/kg, ip relative to vehicle-treated control; format: functional; parameters: scale not given: the % may be the effect or the level left; conditions: route intraperitoneal
Outline: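 Mice dosed ip at 5 mg/kg, then given acetic acid to provoke writhing. Writhes were counted, and the value is the percent reduction in writhes compared with a blank control group, reported as mean ± deviation.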

[12] = system: Mus musculus; test: Analgesic activity in mouse assessed as reduction in acetic acid-induced writhing at 0.5 mg/kg, ip relative to vehicle-treated control; format: functional; parameters: scale not given: the % may be the effect or the level left; conditions: route intraperitoneal
Outline: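 Acetic acid-induced writhing test in mice. Compound given intraperitoneally at 0.5 mg/kg. Analgesia expressed as percent reduction in number of writhes versus blank control.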

[13] = system: Mus musculus; test: Toxicity in mouse acetic acid writhe model assessed as mortality at 5 mg/kg, ip; format: organism-based; parameters: dose 5 mg/kg, route intraperitoneal; conditions: in vivo
Outline: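 Mice given 5 mg/kg ip in the acetic acid-induced writhing test; deaths recorded, alongside percent reduction of writhes versus blank control.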

[14] = Toxicity in ip dosed mouse acetic acid wrtihe model; format: organism-based; conditions: in vivo
Outline: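 Acute toxicity in mice dosed intraperitoneally, reported as LD50 in mg/kg.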

Row | SMILES | viability at 10 µM [1] | Activity [2] | inhibition [3] | Activity [4] | inhibition [5] | Activity [6] | Activity [7] | Activity [8] | Activity [9] | Activity [10] | Activity [11] | Activity [12] | Activity [13] | LD50 [14]
1 | CCN1C[C@]2(COC)[C@H](O)C[C@H](OC)[C@]34C1[C@H]([C@H](OC)[C@H]23)[C@]1(O)[C@H]2[C@@H](OC(=O)c3ccccc3)[C@](O)(C[C@H]24)[C@@H](OC)[C@@H]1O | 70.8% | inactive | inactive | inactive | inactive | inactive | inactive | inactive | inactive | inactive | – | – | – | –
2 | COC[C@]12CN(C)C3[C@@H]4[C@H](OC)[C@H]1[C@@]3([C@@H](OC)C[C@H]2O)[C@]1(O)C[C@@]2(O)[C@H](OC(=O)c3ccccc3)[C@@H]1[C@]4(OC)[C@@H](O)[C@@H]2OC (stereo in doubt; 7) | – | – | – | – | – | – | – | – | – | – | 35% | – | – | –
3 | COC[C@]12CN(C)C3[C@@H]4[C@H](OC)[C@H]1[C@@]3([C@@H](OC)C[C@H]2O)[C@]1(O)C[C@@]2(O)[C@H](OC(=O)c3ccccc3)[C@@H]1[C@]4(OC)[C@@H](O)[C@@H]2OC (stereo in doubt; 8) | – | – | – | – | – | – | – | – | – | – | 56% | – | – | –
4 | COC[C@@]12CC[C@H](OC)[C@]34C(C([C@H](OC)[C@H]13)[C@]1(OC(C)=O)[C@H]3[C@@H](OC(=O)c5ccccc5)[C@](O)(C[C@H]34)[C@@H](OC)[C@@H]1O)N(C)C2 [HYPACONITINE] | – | inactive | inactive | inactive | inactive | inactive | inactive | inactive | inactive | inactive | – | 36% | Toxic | 2.65 mg/kg
5 | CCN1C[C@]2(COC)CC[C@H](OC)[C@]34C1[C@H]([C@H](O)[C@H]23)[C@]1(OC)[C@H]2[C@@H](OC(=O)c3ccccc3)[C@H](C[C@H]24)[C@@H](OC)[C@@H]1O | 75.8% | inactive | inactive | inactive | inactive | inactive | inactive | inactive | inactive | inactive | – | – | – | –
6 | CCN1C[C@]2(COC)CC[C@H](OC)[C@]34C1[C@H]([C@H](OC)[C@H]23)[C@]1(OC(C)=O)[C@H]2[C@@H](OC(=O)c3ccccc3)[C@H](C[C@H]24)[C@@H](OC)[C@@H]1O | – | inactive | inactive | inactive | inactive | inactive | inactive | inactive | inactive | inactive | – | – | – | –
7 | COC[C@]12CN(C)C3[C@@H]4[C@H](OC)[C@H]1[C@@]3([C@@H](OC)C[C@H]2O)[C@]1(O)C[C@@]2(O)[C@H](OC(=O)c3ccccc3)[C@@H]1[C@]4(O)[C@@H](O)[C@H]2OC | – | inactive | inactive | inactive | inactive | inactive | inactive | inactive | inactive | inactive | – | – | – | –
8 | COC[C@]12CN(C)C3[C@@H]4[C@H](OC)[C@H]1[C@@]3([C@@H](OC)C[C@H]2OC(C)=O)[C@]1(O)C[C@@]2(O)[C@H](OC(=O)c3ccccc3)[C@@H]1[C@]4(OC)[C@@H](O)[C@@H]2OC | – | inactive | inactive | inactive | inactive | inactive | inactive | inactive | inactive | inactive | – | – | – | –
9 | C=C1C[C@@]23C[C@H]4[C@@H]5[C@@]6(C)C[C@H](OC(=O)CC)C[C@@]57[C@@H]2[C@H](O)[C@@H]1[C@H](OC(=O)[C@@H](C)CC)C3[C@H]7[N+]4(C)[C@H]6O | – | inactive | inactive | inactive | inactive | inactive | inactive | inactive | inactive | inactive | – | – | – | –
10 | CCN1C(=O)[C@]2(COC)CC[C@H](OC)[C@]34C1[C@H]([C@H](OC)[C@H]23)[C@]1(OC(C)=O)[C@H]2[C@@H](OC(=O)c3ccccc3)[C@](O)(C[C@H]24)[C@@H](OC)[C@@H]1O | – | inactive | inactive | inactive | inactive | inactive | inactive | inactive | inactive | inactive | – | – | – | –
11 | COC[C@]12CN(C)C3[C@@H]4[C@H](OC)[C@H]1[C@@]3([C@@H](OC)C[C@H]2O)[C@@H]1C[C@@]2(O)[C@H](OC(=O)c3ccccc3)[C@@H]1[C@]4(OC(=O)c1ccccc1)[C@@H](O)[C@@H]2OC | 74.7% | inactive | inactive | inactive | inactive | inactive | inactive | inactive | inactive | inactive | – | – | – | –
12 | CCN1C[C@]2(COC)[C@H](O)C[C@H](OC)[C@]34C1[C@H]([C@H](OC)[C@H]23)[C@]1(OC(C)=O)[C@H]2[C@@H](OC(=O)c3ccccc3)[C@](O)(C[C@]24O)[C@@H](OC)[C@@H]1O | – | inactive | inactive | inactive | inactive | inactive | inactive | inactive | inactive | inactive | – | – | – | –
13 | COC[C@]12CN(C)C3[C@@H]4[C@H](OC)[C@H]1[C@@]3([C@@H](OC)C[C@H]2OC(C)=O)[C@@H]1C[C@@]2(O)[C@H](OC(=O)c3ccccc3)[C@@H]1[C@]4(O)[C@@H](OC(C)=O)[C@@H]2OC | – | inactive | inactive | inactive | inactive | inactive | inactive | inactive | inactive | inactive | – | – | – | –
14 | COC[C@@]12CC[C@H](OC)[C@]34C([C@H]([C@H](OC)[C@H]13)[C@]1(OC(C)=O)[C@H]3[C@@H](OC(=O)c5ccccc5)[C@](O)(C[C@H]34)[C@H](OC)[C@@H]1O)N(C)C2 | – | inactive | inactive | inactive | inactive | inactive | inactive | inactive | inactive | inactive | – | 30% | Toxic | 4.37 mg/kg
15 | CCN1C[C@]2(COC)CC[C@H](O)[C@]34C1[C@H]([C@H](OC)[C@H]23)[C@]1(O)[C@H]2[C@@H](OC(=O)/C=C/c3ccccc3)[C@H](C[C@H]24)[C@@H](OC)[C@@H]1O | – | inactive | inactive | inactive | inactive | inactive | inactive | inactive | inactive | inactive | – | – | – | –
16 | COC[C@]12CN(C)C3[C@@H]4[C@H](OC)[C@H]1[C@@]3([C@@H](OC)C[C@H]2O)[C@]1(O)C[C@@]2(O)[C@H](OC(=O)c3ccccc3)[C@@H]1[C@]4(O)[C@@H](O)[C@@H]2OC | – | inactive | inactive | inactive | inactive | inactive | inactive | inactive | inactive | inactive | – | – | – | –
